Screens: PubChem BioAssay, several laboratories
PostGolgi ctrl = growth of the yeast control strain, post-Golgi counter-screen | 98,000 tested, 5% active | efflux-deficient yeast background strain, growth absorbance A615, 16 h | AID 738 | inhibition, % at 10 µM
Pyk2 oligo antag = Pyk2 (human) oligomerization antagonism; z-score (the deposit names both 25 µM and 10 µM); 99,000 tested, 0.83% active; Q293 cells, Pyk2 FERM NanoBiT luminescence; stronger effect = lower value; AID 1347419; Q14289;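 active = Z-score of -3 or lower, scaled per plate to the spread of control and sample wells; inactive = z-score above -3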;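 note: negative z-score means lost luminescence so less FERM oligomerization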
Candida biofilm = kills Candida albicans biofilms | inhibition, % at 6 µM | 85,000 tested, 0.14% active | C. albicans biofilm + clotrimazole, Alamar Blue | AID 834;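 active = inhibition above 20%; inactive = inhibition below 20%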;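 note: preformed 24 hr biofilms exposed to compound for 48 hr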
PostGolgi yeast = growth inhibition of a yeast mutant, post-Golgi transport screen | post-Golgi transport phenotypic cell assay | inhibition, % at 10 µM | 98,000 tested, 0.9% active | AID 739;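 note: yeast cells grown in 1536-well plates; yeast grown about 18 h at 30C before absorbance read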
FAK inh = FAK (human) kinase inhibition; inhibition, %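 (tested at 7 µM)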; Q05397; AID 727; 97,000 tested, 0.84% active; biochemical FAK kinase activity assay; in the data active = inhibition above about 19%
Ecoli tolC = growth inhibitors of E. coli BW25113 tolC mutant. OD615. 65,000 tested, 2.2% active. growth inhibition, % at 10 µM (by protocol);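 active = growth inhibition at or above a cutoff equal to the mean over every tested compound plus 3 SD, cut at about 60% in these data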;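 note: growth measured after 20 h incubation at 37 °C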
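Test system: tolC-deleted E. coli BW25113 | Medium: LB with kanamycin 50 µg/mL | Compound dosing: Single concentration, 10 µM final per compound | Schedule: 37 °C, 20 h exposure | Measured by: OD at 615 nm | Evaluation: Percent growth inhibition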
Numbers stand for hits. Only some compounds are listed: those with a hit (about 6.9% of all), similar ones and a draw of the others. Cut-off read from the data, not from the text of the source, unless noted: active = inhibition above about 30%; inactive = the rest.

Screening CC(C)Cn1c(=O)c(C(=O)Nc2ccccc2S(N)(=O)=O)c(O)c2ccccc21 returned PostGolgi ctrl 30, Pyk2 oligo antag inactive, PostGolgi yeast inactive and Ecoli tolC 100.
CC1CCCN(c2nc3c(c(=O)[nH]c(=O)n3C)n2CCCc2ccccc2)C1 (stereo unspecified) was read as PostGolgi ctrl 35, Candida biofilm inactive, PostGolgi yeast inactive and Ecoli tolC inactive.
`O=C(O)CSCCCC(=O)Nc1ccc(Br)cc1` gave PostGolgi ctrl inactive, Pyk2 oligo antag inactive, Candida biofilm inactive, PostGolgi yeast inactive, FAK inh inactive and Ecoli tolC inactive.
Screening O=c1c2ccccc2nc2sc3ccccc3n12 returned PostGolgi ctrl inactive, Pyk2 oligo antag inactive, PostGolgi yeast inactive, FAK inh 20 and Ecoli tolC inactive.
Screening Cc1ccc2c(=O)cc(C(F)F)oc2c1 returned PostGolgi ctrl inactive, Pyk2 oligo antag inactive, Candida biofilm inactive, PostGolgi yeast inactive and FAK inh inactive.
For Oc1ccc(C(=S)N2CCCCCC2)cc1 the results were PostGolgi ctrl 30, Pyk2 oligo antag inactive, Candida biofilm inactive, PostGolgi yeast inactive and FAK inh inactive.
`COc1ccc(-c2nnc(NC(=O)c3ccc(F)cc3)o2)cc1` gave PostGolgi ctrl inactive, Candida biofilm inactive, PostGolgi yeast inactive and FAK inh inactive.
`CCn1c(N2CCN(C(=S)NCCc3ccccc3)CC2)nc2ccccc21` gave PostGolgi ctrl 31, Pyk2 oligo antag inactive, PostGolgi yeast inactive and FAK inh inactive.
Cc1ccc(-n2nc3c(=S)[nH]nc(C)c3c2C)cc1 was read as PostGolgi ctrl inactive, Pyk2 oligo antag inactive, PostGolgi yeast inactive and FAK inh inactive.
For CCc1nc2ccccc2c(C(=O)OC2CCOC2=O)c1C (stereo unspecified) the results were PostGolgi ctrl inactive, Pyk2 oligo antag inactive, Candida biofilm inactive, PostGolgi yeast inactive, FAK inh inactive and Ecoli tolC inactive.
For CCC(=O)OCC(=O)c1c(N)n(Cc2ccccc2)c(=O)n(C)c1=O the results were PostGolgi ctrl inactive, Pyk2 oligo antag inactive, PostGolgi yeast inactive, FAK inh inactive and Ecoli tolC inactive.
`C/C(=N\S(=O)(=O)c1ccc(C)cc1)N1CCN(S(=O)(=O)c2ccccc2)C1` gave PostGolgi ctrl 31, Pyk2 oligo antag inactive, PostGolgi yeast inactive, FAK inh inactive and Ecoli tolC inactive.
Screening Cc1nc(CS(=O)(=O)c2ccccc2)cc(Sc2ccc(Cl)cc2Cl)n1 returned PostGolgi ctrl 37, Pyk2 oligo antag inactive, PostGolgi yeast inactive and FAK inh inactive.
Screening O=C(c1ccc(Cl)c(Cl)c1)N(Cc1ccco1)c1ccc(O)cc1 returned PostGolgi ctrl inactive, Pyk2 oligo antag inactive, Candida biofilm inactive, PostGolgi yeast inactive, FAK inh inactive and Ecoli tolC 100.
C[C@@H]1C[C@H](O)c2cc(Cl)ccc2N1 was read as PostGolgi ctrl inactive, Pyk2 oligo antag inactive, Candida biofilm inactive, PostGolgi yeast inactive, FAK inh inactive and Ecoli tolC inactive.
Screening Cc1ccc(S(=O)(=O)Nc2nc3ccccc3s2)cc1 returned PostGolgi ctrl 32, Pyk2 oligo antag inactive, Candida biofilm inactive, PostGolgi yeast inactive and FAK inh inactive.
Screening Cc1c(-c2nc(N)nc(Nc3ccccc3)n2)oc2ccccc12 returned PostGolgi ctrl 78, Pyk2 oligo antag inactive, Candida biofilm inactive, PostGolgi yeast 33, FAK inh inactive and Ecoli tolC 98.
COc1ccc(N2CCN(C(CNS(=O)(=O)c3cccs3)c3cccnc3)CC2)cc1 (stereo unspecified) was read as PostGolgi ctrl inactive, Pyk2 oligo antag inactive, Candida biofilm inactive, PostGolgi yeast inactive, FAK inh inactive and Ecoli tolC inactive.
CCCCc1c(O)c2ccccc2[nH]c1=O was read as PostGolgi ctrl 43, Pyk2 oligo antag inactive, Candida biofilm inactive, PostGolgi yeast inactive, FAK inh inactive and Ecoli tolC inactive.
For CCOC(=O)c1oc2ccc3c(c2c1C)C(=O)CC1(CCN(C(=O)OCC)CC1)O3 the results were PostGolgi ctrl 35, Pyk2 oligo antag inactive, PostGolgi yeast inactive and Ecoli tolC inactive.
Screening O=C(Nc1nc(-c2ccccn2)cs1)C1COc2ccccc2O1 (stereo unspecified) returned PostGolgi ctrl 39, Candida biofilm inactive, PostGolgi yeast 31 and Ecoli tolC 100.
`Cc1nc(-c2ccc(O)c(O)c2)cs1` gave PostGolgi ctrl inactive, Pyk2 oligo antag inactive, Candida biofilm inactive, PostGolgi yeast inactive and FAK inh inactive.
Screening CCCn1c(=O)c(C(=O)Nc2ccccc2C(=O)OCC)c(O)c2ccccc21 returned PostGolgi ctrl inactive, Pyk2 oligo antag inactive, Candida biofilm inactive, PostGolgi yeast inactive and Ecoli tolC inactive.
CN1CCN(CCP(=O)(c2ccccc2)c2ccccc2)CC1 was read as PostGolgi ctrl inactive, Pyk2 oligo antag inactive, Candida biofilm inactive, PostGolgi yeast inactive, FAK inh inactive and Ecoli tolC inactive.
Screening O=C(Nc1c(F)cccc1F)c1ccc(-n2cncn2)nc1 returned PostGolgi ctrl inactive, Pyk2 oligo antag inactive, PostGolgi yeast inactive and FAK inh inactive.
Screening COc1ccc(S(=O)(=O)N(Cc2cccs2)C2CCCC2)cc1 returned PostGolgi ctrl 31, Pyk2 oligo antag inactive, Candida biofilm inactive, PostGolgi yeast inactive, FAK inh inactive and Ecoli tolC 66.
Screening CC(C)(C)NS(=O)(=O)c1cccc2nsnc12 returned Candida biofilm inactive, FAK inh inactive and Ecoli tolC inactive.
COc1ccc(CNc2oc(Cc3cccc4ccccc34)nc2C#N)cc1 was read as PostGolgi ctrl 35, Pyk2 oligo antag inactive, Candida biofilm inactive, PostGolgi yeast inactive, FAK inh inactive and Ecoli tolC inactive.
`CC(=O)c1nc2ccccc2n1S(=O)(=O)c1ccc(Cl)cc1` gave PostGolgi ctrl inactive, Pyk2 oligo antag inactive, Candida biofilm inactive, PostGolgi yeast inactive, FAK inh inactive and Ecoli tolC inactive.
For O=C(Nc1nnc(-c2cccs2)o1)c1cccc(C(F)(F)F)c1 the results were PostGolgi ctrl 36, Candida biofilm inactive, PostGolgi yeast 73, FAK inh inactive and Ecoli tolC 100.
`CC1CN(C2CCN(S(=O)(=O)c3ccc(F)cc3)CC2)CC(C)O1` (stereo unspecified) gave PostGolgi ctrl 30, Pyk2 oligo antag inactive, Candida biofilm inactive, PostGolgi yeast 48 and FAK inh inactive.
`O=S(=O)(c1ccc(S(=O)(=O)N(Cc2cccs2)CC2CCCO2)cc1)N1CCCCC1` (stereo unspecified) gave PostGolgi ctrl inactive, Pyk2 oligo antag inactive, Candida biofilm inactive, PostGolgi yeast inactive, FAK inh inactive and Ecoli tolC inactive.
